Activity calls are given as the source filed them. No cut-off for these calls is given here.
Columns and labels:
Canis familiaris [1] = assay: Saluretic activity in the dog measured as concentration of Na+ in urinary excretion (2 animals/dose) at (dose 1.56 mg/Kg, perorally); type: functional, Canis lupus familiaris, Urine
How it was run: (§1)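 Male beagles trained to rest on a table and to accept stomach tube and catheter. Food withdrawn 24 h before, tap water ad libitum. Bladder emptied by catheter, then 20 mL/kg tap water by stomach tube. Catheterized hourly up to 8 h with 4 mL/kg water orally each time; first 2 h urine served as control. Oral dosing after second catheterization. Pooled 1–6 h urine; Na⁺/K⁺ by flame photometry, Cl⁻ argentometrically.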

Canis familiaris [2] = assay: Saluretic activity in the dog measured as concentration of Na+ in urinary excretion (2 animals/dose) at (dose 12.5 mg/Kg, perorally); type: functional, Canis lupus familiaris, Urine; how it was run: as §1
Canis familiaris [3] = assay: Diuretic activity in the dog (2 animals/dose) at (dose 1.56 mg/Kg), when administered perorally; type: functional, Canis lupus familiaris, Urine
How it was run: (§2)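 Trained male beagles, fasted 24 h with tap water ad libitum. Bladder emptied by catheter, then 20 mL/kg tap water by stomach tube, with 4 mL/kg water at each hourly catheterization up to 8 h. The first 2 h of urine served as control. Oral dosing came after the second catheterization, and 1–6 h urine was pooled. Na⁺ and K⁺ were measured by flame photometry, Cl⁻ argentometrically, in mequiv/kg.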

Canis familiaris [4] = assay: Diuretic activity in the dog (2 animals/dose) at (dose 12.5 mg/Kg), when administered perorally; type: functional, Canis lupus familiaris, Urine; how it was run: as §2
Canis familiaris [5] = assay: Saluretic activity in the dog measured as concentration of K+ in urinary excretion (2 animals/dose) at (dose 1.56 mg/Kg, perorally); type: functional, Canis lupus familiaris, Urine
How it was run: (§3)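 Male beagles trained to the procedures, food withdrawn 24 h before, tap water ad libitum. Bladder emptied by catheter, then 20 mL/kg tap water by stomach tube, plus 4 mL/kg orally at each hourly catheterization up to 8 h. The first 2 h of urine served as control. Compound given orally after the second catheterization. Urine from 1–6 h post-dose pooled; Na⁺ and K⁺ by flame photometry, Cl⁻ argentometrically, in mequiv/kg.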

Canis familiaris [6] = assay: Salidiuretic activity on the basis of the 1.56 mg/Kg perorally dog assay; compound was found to be highly active; type: functional, organism-based; conditions: Canis lupus familiaris; Urine
Canis familiaris [7] = assay: Saluretic activity in the dog measured as concentration of K+ in urinary excretion (2 animals/dose) at (dose 12.5 mg/Kg, perorally); type: functional, Canis lupus familiaris, Urine; how it was run: as §1
Canis familiaris [8] = assay: Saluretic activity in the dog measured as concentration of Cl - in urinary excretion (2 animals/dose) at (dose 1.56 mg/Kg, perorally); type: functional, Canis lupus familiaris, Urine; how it was run: as §3
Canis familiaris [9] = assay: Saluretic activity in the dog measured as concentration of Cl - in urinary excretion (2 animals/dose) at (dose 12.5 mg/Kg, perorally); type: functional, Canis lupus familiaris, Urine; how it was run: as §3
Rattus norvegicus [10] = species: Rattus norvegicus; assay: Diuretic activity in the rats, determined by a modified Lipschitz test; type: functional, Urine
How it was run: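 Modified Lipschitz test: rats deprived of water 24 h, grouped in threes of similar weight in diuresis funnels. Oral dose of 50 mg/kg, suspended in 2% starch solution, by stomach tube.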

Rattus norvegicus [11] = species: Rattus norvegicus; assay: Saluretic activity in the rat measured as concentration of chloride in urine; type: functional
How it was run: (§4)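 Rats deprived of food 24 h, water ad libitum, dosed 50 mg/kg by stomach tube as suspension in 2% starch, no extra water load. Groups of three in diuresis funnels; urine over first 5 h collected. Na⁺ and K⁺ by flame photometry, Cl⁻ argentometrically; expressed as mequiv/kg.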

Rattus norvegicus [12] = species: Rattus norvegicus; assay: Saluretic activity in the rat measured as concentration of K+ in urine; type: functional; how it was run: as §4
[13] = It is the ratio, measured as saluretic activity in the dog as concentration of Cl- in urinary excretion (dose 1.56 mg/Kg, perorally) to that of (Na+)+(K+); type: functional, Urine; how it was run: as §2
[14] = It is the ratio, measured as saluretic activity in the dog as concentration of Na+ in urinary excretion (dose 1.56 mg/Kg, perorally) to that of K; type: functional, Urine; how it was run: as §2
[15] = It is the ratio, measured as saluretic activity in the dog as concentration of Na+ in urinary excretion (dose 12.5 mg/Kg, perorally) to that of K; type: functional, Urine; how it was run: as §2
[16] = It is the ratio, measured as saluretic activity in the dog as concentration of Cl- in urinary excretion (dose 12.5 mg/Kg, perorally) to that of (Na++K+); type: functional, Urine; how it was run: as §2
Rattus norvegicus [17] = species: Rattus norvegicus; assay: Saluretic activity in the rat measured as concentration of Na+ in urine; type: functional; how it was run: as §4
Rattus norvegicus [18] = assay: Salidiuretic activity on the basis of the 50 mg/kg perorally rat assay; NA means inactive; conditions: Urine
Canis familiaris [19] = assay: Saluretic activity in the dog measured as concentration of Na+ in urinary excretion (2 animals/dose) at (dose 1.56 mg/Kg, po); type: functional, Canis lupus familiaris, Urine; how it was run: as §1
Canis familiaris [20] = assay: Saluretic activity in the dog measured as concentration of K+ in urinary excretion (2 animals/dose) at (dose 1.56 mg/Kg, po); type: functional, Canis lupus familiaris, Urine; how it was run: as §1
Canis familiaris [21] = assay: Saluretic activity in the dog measured as concentration of Cl - in urinary excretion (2 animals/dose) at (dose mg/Kg, po); type: functional, Canis lupus familiaris, Urine; how it was run: as §3
[22] = It is the ratio, measured as saluretic activity in the dog as concentration of Na+ in urinary excretion (dose 1.56 mg/Kg, po) to that of K; type: functional, Urine; how it was run: as §2
[23] = It is the ratio, measured as saluretic activity in the dog as concentration of Cl- in urinary excretion (dose 1.56 mg/Kg, po) to that of (Na+)+(K+); type: functional, Urine; how it was run: as §2
Canis familiaris [24] = assay: Sailuric activity in the dog measured as concentration of Cl - in urinary excretion (2 animals/dose) at (dose 1.56 mg/Kg, po); type: functional, Canis lupus familiaris, Urine; how it was run: as §3
Canis familiaris [25] = assay: Sailuric activity in the dog measured as concentration of K+ in urinary excretion (2 animals/dose) at (dose 1.56 mg/Kg, po); type: functional, Canis lupus familiaris, Urine; how it was run: as §3
Canis familiaris [26] = assay: Sailuric activity in the dog measured as concentration of Na+ in urinary excretion (2 animals/dose) at (dose 1.56 mg/Kg, po); type: functional, Canis lupus familiaris, Urine; how it was run: as §3
[27] = It is the ratio, measured as saluretic activity in the dog as concentration of Na+ in urinary excretion (dose 1.56mg/Kg, po) to that of K; type: functional, Urine; how it was run: as §2
Canis familiaris [28] = assay: Saluretic activity in the dog measured as concentration of Na+ in urinary excretion (2 animals/dose) at (dose 12.5 mg/Kg, po); type: functional, Canis lupus familiaris, Urine; how it was run: as §1
Canis familiaris [29] = assay: Saluretic activity in the dog measured as concentration of K+ in urinary excretion (2 animals/dose) at (dose 12.5 mg/Kg, po); type: functional, Canis lupus familiaris, Urine; how it was run: as §1
Canis familiaris [30] = assay: Saluretic activity in the dog measured as concentration of Cl - in urinary excretion (2 animals/dose) at (dose 1.56 mg/Kg, po); type: functional, Canis lupus familiaris, Urine; how it was run: as §3
Canis familiaris [31] = assay: Saluretic activity in the dog measured as concentration of Cl - in urinary excretion (2 animals/dose) at (dose 12.5 mg/Kg, po); type: functional, Canis lupus familiaris, Urine; how it was run: as §3
[32] = It is the ratio, measured as saluretic activity in the dog as concentration of Na+ in urinary excretion (dose 12.5 mg/Kg, po) to that of K; type: functional, Urine; how it was run: as §2
[33] = It is the ratio, measured as saluretic activity in the dog as concentration of Na+ in urinary excretion(dose 1.56 mg/kg, p.o.) to that of K; type: functional, Urine; conditions: route oral; how it was run: as §2
[34] = It is the ratio, measured as saluretic activity in the dog as concentration of Cl- in urinary excretion (dose 12.5 mg/Kg, po) to that of (Na++K+); type: functional, Urine; how it was run: as §2
[35] = It is the ratio, measured as saluretic activity in the dog as concentration of Cl- in urinary excretion (dose mg/Kg, po) to that of (Na+)+(K+); type: functional, Urine; how it was run: as §2

SMILES | Diuretic activity (Canis familiaris [3]) | Diuretic activity (Canis familiaris [4]) | Diuretic activity (Rattus norvegicus [10]) | Saluretic activity (Rattus norvegicus [11]) | Saluretic activity (Rattus norvegicus [12]) | Saluretic activity (Rattus norvegicus [17]) | Saluretic activity (Canis familiaris [19]) | Ratio [22] | Ratio [23] | Saluretic activity (Canis familiaris [20]) | Saldiuretic activity (Canis familiaris [30]) | further results
NS(=O)(=O)c1cc(S(=O)(=O)[O-])c(NCc2cccs2)cc1Oc1ccccc1.[K+] | 58 ml kg-1 6hr-1 | 78 ml kg-1 6hr-1 | 0.8 mL/kg | 0.6 m equiv 5hr-1 kg-1 | 0.4 m equiv 5hr-1 kg-1 | 0.8 m equiv 5hr-1 kg-1 |  |  |  |  |  | Saluretic activity (Canis familiaris [1]): 3.73 m equiv 6hr-1 kg-1; Saluretic activity (Canis familiaris [2]): 6.89 m equiv 6hr-1 kg-1; Saluretic activity (Canis familiaris [5]): 1.03 m equiv 6hr-1 kg-1; Saldiuretic activity (Canis familiaris [6]): Active; Saldiuretic activity (Canis familiaris [7]): 1.47 m equiv 6hr-1 kg-1; Saldiuretic activity (Canis familiaris [8]): 4.45 m equiv 6hr-1 kg-1; Saldiuretic activity (Canis familiaris [9]): 7.84 m equiv 6hr-1 kg-1; Ratio [13]: 0.95; Ratio [14]: 3.6; Ratio [15]: 4.7; Ratio [16]: 0.95; Diuretic activity (Rattus norvegicus [18]): inactive
NS(=O)(=O)c1cc(S(=O)(=O)[O-])c(NCc2ccco2)cc1[S+]([O-])c1ccccc1.[K+] (centres undefined) | 48.4 ml kg-1 6hr-1 |  | 0.8 mL/kg | 1.7 m equiv 5hr-1 kg-1 | 1.5 m equiv 5hr-1 kg-1 | 0.8 m equiv 5hr-1 kg-1 | 0.59 m equiv 6hr-1 kg-1 | 1.8 | 1.3 |  |  | Saldiuretic activity (Canis familiaris [20]): 0.33 m equiv 6hr-1 kg-1; Saldiuretic activity (Canis familiaris [21]): 1.27 m equiv 6hr-1 kg-1
NS(=O)(=O)c1cc(S(=O)(=O)[O-])c(NCc2ccco2)cc1S(=O)(=O)C1CCCC1.[Na+] | 58 ml kg-1 6hr-1 |  | 4.3 mL/kg | 9.5 m equiv 5hr-1 kg-1 | 2 m equiv 5hr-1 kg-1 | 8 m equiv 5hr-1 kg-1 |  |  | 1 |  |  | Saldiuretic activity (Canis familiaris [24]): 5.26 m equiv 6hr-1 kg-1; Saldiuretic activity (Canis familiaris [25]): 1.02 m equiv 6hr-1 kg-1; Saluretic activity (Canis familiaris [26]): 4.24 m equiv 6hr-1 kg-1; Ratio [27]: 4.2
NS(=O)(=O)c1cc(S(=O)(=O)[O-])c(NCc2ccco2)cc1S(=O)(=O)c1ccccc1.[K+] | 35.3 ml kg-1 6hr-1 | 59.7 ml kg-1 6hr-1 | 3.6 mL/kg | 9.8 m equiv 5hr-1 kg-1 | 2.6 m equiv 5hr-1 kg-1 | 7.1 m equiv 5hr-1 kg-1 | 0.49 m equiv 6hr-1 kg-1 |  | 1.5 | 0.25 m equiv 6hr-1 kg-1 | 1.09 m equiv 6hr-1 kg-1 | Saluretic activity (Canis familiaris [28]): 4 m equiv 6hr-1 kg-1; Saluretic activity (Canis familiaris [29]): 0.93 m equiv 6hr-1 kg-1; Saldiuretic activity (Canis familiaris [31]): 5.28 m equiv 6hr-1 kg-1; Ratio [32]: 4.3; Ratio [33]: 2; Ratio [34]: 1.1
NS(=O)(=O)c1cc(S(=O)(=O)[O-])c(NCc2ccco2)cc1[S+]([O-])C1CCCCC1.[Na+] (centres undefined) | 48.4 ml kg-1 6hr-1 |  | 1.2 mL/kg | 1.7 m equiv 5hr-1 kg-1 | 1.4 m equiv 5hr-1 kg-1 | 1.3 m equiv 5hr-1 kg-1 | 0.59 m equiv 6hr-1 kg-1 | 1.8 |  | 0.33 m equiv 6hr-1 kg-1 | 1.27 m equiv 6hr-1 kg-1 | Ratio [35]: 1.4

Source: ChEMBL document CHEMBL1122273, “5-sulfamoylorthanilic acids, a sulfonamide series with salidiuretic activity” (J Med Chem, 1983)
